Source: ChEMBL document CHEMBL1138503, “(Z)- and (E)-2-(1,2-dihydroxyethyl)methylenecyclopropane analogues of 2'-deoxyadenosine and 2'-deoxyguanosine. Synthesis of all stereoisomers, absolute configuration, and antiviral activity” (J Med Chem, 2009)
Active and inactive are the calls of the source. The calls are words filed in the database; no cut-off is given here.

Columns and labels:
Hepatitis B virus = assay: Antiviral activity against Hepatitis B virus; assay type: functional, organism-based
Hepatitis C virus = assay: Antiviral activity against Hepatitis C virus; assay type: functional, organism-based; details: Hepacivirus hominis
Human betaherpesvirus 5 [1] = assay: Antiviral activity against Human cytomegalovirus AD169 infected in human foreskin fibroblast cells assessed as inhibition of virus-induced cytopathic effect; assay type: functional, organism-based; details: Human betaherpesvirus 5, AD169, Fibroblast
In short: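 HCMV strain AD169 grown in human foreskin fibroblasts; cytopathic effect (CPE) inhibition assay gives EC50; cytotoxicity taken by neutral red uptake.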

Human betaherpesvirus 5 [2] = assay: Antiviral activity against Human cytomegalovirus Towne infected in human foreskin fibroblast cells by plaque reduction assay; assay type: functional, organism-based; details: Human betaherpesvirus 5, Towne
In short: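 HCMV Towne in human foreskin fibroblasts, plaque reduction assay; EC50 from plaque counts; cytotoxicity scored visually in uninfected HFF used for the plaque assays.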

[3] = Cytotoxicity against human Akata cells; assay type: cell-based
[4] = molecular target: T1, Adenosine deaminase (Bos taurus) (UniProt P56658); assay: Activity of calf intestine adenosine deaminase assessed as deamination after 24 hrs; set-up: concentration or dose not given beside the values
T1 sequence (whole entry): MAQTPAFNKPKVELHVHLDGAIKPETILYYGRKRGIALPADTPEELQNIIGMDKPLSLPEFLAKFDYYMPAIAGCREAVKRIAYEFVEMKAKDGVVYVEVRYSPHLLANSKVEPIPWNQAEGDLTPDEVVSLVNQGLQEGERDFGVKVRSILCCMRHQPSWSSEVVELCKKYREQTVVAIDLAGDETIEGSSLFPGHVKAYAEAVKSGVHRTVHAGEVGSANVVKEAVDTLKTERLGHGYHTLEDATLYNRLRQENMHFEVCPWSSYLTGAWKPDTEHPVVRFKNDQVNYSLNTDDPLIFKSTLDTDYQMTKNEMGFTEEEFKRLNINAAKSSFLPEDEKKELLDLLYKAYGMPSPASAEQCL
In short: (§1)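 Substrate (2 µmol) stirred with calf intestine ADA (1.7 units) in 0.05 M Na2HPO4, pH 7.5, 0.6 mL total. Aliquots withdrawn, diluted with buffer, and UV spectra recorded. Deamination followed as the fall in absorbance at 260 nm, expressed as percent deaminated at 24 h and 48 h.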

[5] = molecular target: T1, Adenosine deaminase (Bos taurus); assay: Activity of calf intestine adenosine deaminase assessed as deamination after 48 hrs; set-up: concentration or dose not given beside the values; in short: as §1
HFF [6] = assay: (§2) Cytotoxicity against HFF cells by plaque reduction assay; assay type: cell-based; details: human, hff
In short: (§3)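 Cytotoxicity scored visually in uninfected HFF cells run alongside the HCMV plaque reduction assays.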

Human gammaherpesvirus 4 = assay: Antiviral activity against Epstein-Barr virus infected in human Akata cells by DNA hybridization assay; assay type: functional, organism-based; details: human gammaherpesvirus 4, Akata
In short: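 EBV DNA hybridization assay run in Akata cells; EC50 by DNA hybridization.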

Human betaherpesvirus 5 [7] = assay: Antiviral activity against cyclopropavir-resistant Human cytomegalovirus isolate 2696r with phosphotransferase UL97 mutation by plaque reduction assay; assay type: functional, organism-based; details: Human betaherpesvirus 5, isolate 2696r
In short: (§4)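 Plaque reduction in HFF cells with UL97-mutant HCMV raised from Towne: E8 (two point mutations in UL97, selected by growth in synadenol) and 2696r (truncated UL97, selected in cyclopropavir). Four drug concentrations tested in duplicate; EC50 from plaque counts.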

Murid betaherpesvirus 1 = assay: Antiviral activity against Murine cytomegalovirus infected in mouse embryonic fibroblast cells by plaque reduction assay; assay type: functional, organism-based; details: Murid betaherpesvirus 1, Fibroblast
In short: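 MCMV plaque reduction assay in mouse embryonic fibroblast (MEF) cells; EC50 from plaque counts.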

Human betaherpesvirus 5 [8] = assay: Antiviral activity against Human cytomegalovirus E8 with phosphotransferase UL97 two point mutation by plaque reduction assay; assay type: functional, organism-based; details: Human betaherpesvirus 5, E8; in short: as §4
Human alphaherpesvirus 2 = assay: Antiviral activity against HSV2 infected in human foreskin fibroblast cells; assay type: functional, organism-based
HFF [9] = assay: (§5) Cytotoxicity against HFF cells by neutral red uptake assay; assay type: cell-based; details: human, hff
In short: (§6)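 Uninfected HFF cells, run alongside the HCMV cytopathic effect inhibition assay. Cytotoxicity read by neutral red uptake.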

Human alphaherpesvirus 1 [10] = assay: Antiviral activity against HSV1 infected in african green monkey BSC1 cells by ELISA; assay type: functional, organism-based; details: Human alphaherpesvirus 1, BSC-1
Human alphaherpesvirus 1 [11] = assay: Antiviral activity against HSV1 infected in human foreskin fibroblast cells; assay type: functional, organism-based
[12] = Cytotoxicity against african green monkey BSC1 cells; assay type: cell-based; details: chlorocebus aethiops, bsc-1
Human alphaherpesvirus 3 = assay: Antiviral activity against Varicella zoster virus infected in human foreskin fibroblast cells; assay type: functional, organism-based; details: Human alphaherpesvirus 3, Fibroblast
MEF = assay: Cytotoxicity against MEF cells; assay type: cell-based; details: mouse
[13] = as §5; assay type: cell-based; details: human, HFF cells; in short: as §6
[14] = as §2; assay type: cell-based; details: human, HFF cells; in short: as §3

Row | SMILES | Activity (Hepatitis B virus) | Activity (Hepatitis C virus) | EC50 (Human betaherpesvirus 5 [1]) [µM] | EC50 (Human betaherpesvirus 5 [2]) [µM] | CC50 ([3]; akata) [µM] | Activity [4] [%] | Activity [5] [%] | EC50 (Human gammaherpesvirus 4) [µM] | CC50 (HFF [9]) [µM] | other results
1 | Nc1ncnc2c1ncn2/C=C1\C[C@@H]1[C@H](O)CO | inactive | inactive | > 60 | > 100 | 57 | 85 | 100 | > 20 |  | CC50 (HFF [6]): > 100 µM
2 | Nc1nc2c(ncn2COCCO)c(=O)[nH]1 [ACYCLOVIR] | inactive | inactive |  |  |  |  |  | 3.3 |  | CC50 ([3]; Akata cells): > 100 µM
3 | Nc1nc2c(ncn2/C=C2/C[C@@H]2[C@H](O)CO)c(=O)[nH]1 | inactive | inactive | > 300 | > 100 | 54 |  |  | 43 |  | 
4 | Nc1nc2c(ncn2COC(CO)CO)c(=O)[nH]1 [GANCICLOVIR] | inactive | inactive | 0.04 | 1.2 |  |  |  |  |  | EC50 (Human betaherpesvirus 5 [7]): 42 µM; EC50 (Murid betaherpesvirus 1): 5.5 µM; EC50 (Human betaherpesvirus 5 [8]): 22 µM
5 | Nc1nc2c(ncn2/C=C2/C[C@H]2[C@H](O)CO)c(=O)[nH]1 | inactive | inactive | > 300 | > 100 | 62.6 |  |  | > 20 |  | 
6 | Nc1ncnc2c1ncn2/C=C1\C[C@@H]1[C@@H](O)CO | inactive | inactive | > 300 | > 100 | 50.6 | 100 | 100 | 50.4 |  | 
7 | Nc1nc2c(ncn2/C=C2/C[C@H]2[C@@H](O)CO)c(=O)[nH]1 | inactive | inactive | 7.5 | 6.8 | 78 |  |  | 8 | 299 | Activity (Human alphaherpesvirus 2): inactive; EC50 (Human betaherpesvirus 5 [7]): > 100 µM; EC50 (Murid betaherpesvirus 1): 11.3 µM; EC50 (Human alphaherpesvirus 1 [10]): 50 µM; Activity (Human alphaherpesvirus 1 [11]): inactive; CC50 [12]: > 100 µM; CC50 (HFF [6]): > 100 µM; EC50 (Human alphaherpesvirus 3): 47 µM; Activity (MEF): Not Active; EC50 (Human betaherpesvirus 5 [8]): 72 µM
8 | Nc1ncnc2c1ncn2/C=C1/C[C@H]1[C@H](O)CO | inactive | inactive | > 60 | > 100 | 93.5 | 0 | 0 | 60 | 206 | 
9 | Nc1nc2c(ncn2/C=C2\C[C@@H]2[C@H](O)CO)c(=O)[nH]1 | inactive | inactive | > 60 | > 100 | 67 |  |  | > 20 | > 300 | 
10 | Nc1ncnc2c1ncn2/C=C1\C[C@H]1[C@H](O)CO | inactive | inactive | > 60 | > 100 | 72.7 | 65 | 85 | 9.8 | 194 | 
11 | Nc1nc2c(ncn2/C=C2/C[C@@H]2[C@@H](O)CO)c(=O)[nH]1 | inactive | inactive | > 300 | > 100 | 56 |  |  | > 20 |  | 
12 | Nc1ncnc2c1ncn2/C=C1/C[C@@H]1[C@H](O)CO | inactive | inactive | 300 | > 100 | 50.5 | 45 | 80 | > 20 |  | 
13 | Nc1ncnc2c1ncn2/C=C1\C[C@H]1[C@@H](O)CO | inactive | inactive | > 60 | > 100 | 73 | 100 | 100 | 17 | 264 | 
14 | Nc1nc2c(ncn2/C=C2\C[C@H]2[C@@H](O)CO)c(=O)[nH]1 | inactive | inactive | > 60 | > 100 | 75 |  |  | 40 | 298 | 
15 | Nc1nc2c(ncn2/C=C2\C[C@H]2[C@H](O)CO)c(=O)[nH]1 | inactive | inactive | > 300 | > 100 | 86.6 |  |  | 58.7 |  | CC50 (HFF [6]): > 300 µM
16 | Nc1nc2c(ncn2/C=C2/CC2(CO)CO)c(=O)[nH]1 [FILOCICLOVIR] | inactive | inactive | 0.49 | 0.46 |  |  |  | 0.22 |  | CC50 [13]: > 100 µM; EC50 (Human betaherpesvirus 5 [7]): 28 µM; CC50 [14]: > 100 µM; EC50 (Human betaherpesvirus 5 [8]): 8 µM
17 | Nc1ncnc2c1ncn2/C=C1/C[C@H]1[C@@H](O)CO | inactive | inactive | > 60 | > 100 | 61.5 | 0 | 0 | 52.6 |  | 
18 | Nc1ncnc2c1ncn2/C=C1/C[C@@H]1[C@@H](O)CO | inactive | inactive | > 60 | > 100 | 55 | 65 | 80 | 43 | > 300 | 
19 | Nc1nc2c(ncn2/C=C2\C[C@@H]2[C@@H](O)CO)c(=O)[nH]1 | inactive | inactive | > 300 | > 100 | 61 |  |  | 18 |  | 
20 | Nc1nc(O)c2ncn(COC(CO)CO)c2n1 [GANCICLOVIR] |  |  |  |  |  |  |  |  |  | CC50 [13]: > 100 µM; CC50 [14]: > 100 µM
